Data published in article PMC4201344 (ACS Chemical Biology, 2014).
Substitutions are numbered along the chain they refer to.

How the values were obtained:
[1] = biological target: GluClβ A17′G (Caenorhabditis elegans, UniProt Q17328, A294G); assay: two-electrode voltage clamp, Xenopus laevis oocytes; assay type: cell-based, C. elegans; settings: glutamate
Outline: (§1)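 C. elegans GluClβ (mammalian codon-optimised) in pGEMhe, mutated by QuikChange; T7 mRNA. […] Voltage clamp at −60 mV in Ca-free ND96, pH 7.5. […] Peak currents taken from baseline, normalised, averaged per concentration, and fit to Hill equation (EC50, nH).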

[2] = test system: GluClβ with α signal peptide, T6′S, Y156TAG F1–Phe; assay: two-electrode voltage clamp, Xenopus laevis oocytes, nonsense suppression; assay type: cell-based, C. elegans; settings: glutamate
[3] = biological target: GluClβ A20′S (Caenorhabditis elegans, UniProt Q17328, A297S); assay: two-electrode voltage clamp, Xenopus laevis oocytes; assay type: cell-based, C. elegans; settings: glutamate
Sequence of GluClβ A20′S (Q17328 23-434 A297S): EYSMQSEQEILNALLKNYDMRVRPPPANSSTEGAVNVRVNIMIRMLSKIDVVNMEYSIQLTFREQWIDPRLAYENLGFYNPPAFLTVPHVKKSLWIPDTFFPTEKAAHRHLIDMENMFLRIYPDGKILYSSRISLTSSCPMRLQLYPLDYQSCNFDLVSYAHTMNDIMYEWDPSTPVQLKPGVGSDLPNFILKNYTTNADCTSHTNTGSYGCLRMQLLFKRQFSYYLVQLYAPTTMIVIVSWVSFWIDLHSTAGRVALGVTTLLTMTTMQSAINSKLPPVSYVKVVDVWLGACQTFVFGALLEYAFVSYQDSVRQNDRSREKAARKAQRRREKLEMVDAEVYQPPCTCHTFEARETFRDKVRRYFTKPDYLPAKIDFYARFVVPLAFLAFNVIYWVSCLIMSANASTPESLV
Outline: as §1

[4] = test system: GluClβ T6′S, Y206TAG Br–Phe; assay: two-electrode voltage clamp, Xenopus laevis oocytes, nonsense suppression; assay type: cell-based, C. elegans; settings: glutamate
[5] = biological target: T1, GluClβ A17′S (Caenorhabditis elegans, UniProt Q17328, A294S); assay: two-electrode voltage clamp, Xenopus laevis oocytes; assay type: cell-based, C. elegans; settings: glutamate
T1 sequence (Q17328 23-434 A294S): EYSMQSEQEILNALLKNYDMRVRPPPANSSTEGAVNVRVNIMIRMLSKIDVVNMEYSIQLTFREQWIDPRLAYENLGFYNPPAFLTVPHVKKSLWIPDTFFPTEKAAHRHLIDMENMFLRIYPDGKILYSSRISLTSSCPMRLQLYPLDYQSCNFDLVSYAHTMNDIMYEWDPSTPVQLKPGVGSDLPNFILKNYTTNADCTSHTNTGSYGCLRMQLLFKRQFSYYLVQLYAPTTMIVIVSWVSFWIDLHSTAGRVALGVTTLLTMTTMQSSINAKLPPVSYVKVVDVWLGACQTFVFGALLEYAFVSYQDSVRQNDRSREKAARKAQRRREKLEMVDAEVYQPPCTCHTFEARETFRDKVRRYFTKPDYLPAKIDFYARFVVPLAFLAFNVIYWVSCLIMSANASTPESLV

[6] = biological target: GluClβ T6′S (Caenorhabditis elegans, UniProt Q17328, T283S); assay: as above; assay type: cell-based, C. elegans; settings: glutamate
Sequence of GluClβ T6′S (Q17328 23-434 T283S): as the sequence (Q17328 23-434 A297S) above, with T261S, S275A counted along it

[7] = biological target: GluClβ T6′S, S126A (Caenorhabditis elegans, UniProt Q17328, S152A/T283S); assay: as above; assay type: cell-based, C. elegans; settings: glutamate
Sequence of GluClβ T6′S, S126A (Q17328 23-434 S152A/T283S): as the sequence (Q17328 23-434 A297S) above, with S130A, T261S, S275A counted along it

[8] = test system: GluClβ T6′S, Y206TAG F1–Phe; assay: two-electrode voltage clamp, Xenopus laevis oocytes, nonsense suppression; assay type: cell-based, C. elegans; settings: glutamate
[9] = biological target: T2, GluClβ T6′S, Y206TAG Phe (Caenorhabditis elegans, UniProt Q17328, T283S/Y232F); assay: two-electrode voltage clamp, Xenopus laevis oocytes, nonsense suppression; assay type: cell-based, C. elegans; settings: glutamate
T2 sequence (Q17328 23-434 Y232F/T283S): T1 sequence (Q17328 23-434 A294S) with Y210F, T261S, S272A
Outline: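 Site-specific TAG codon, read by 74mer THG73 tRNA ligated to dCA-acylated amino acid; NVOC removed by 5 min xenon-lamp irradiation just before injection. Oocytes coinjected with 37.5 ng mRNA plus ~1 μg/μL tRNA at 48 and 24 h pre-recording; unacylated 76mer tRNA served as read-through control.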

[10] = biological target: T3, GluClβ T13′A (Caenorhabditis elegans, UniProt Q17328, T290A); assay: two-electrode voltage clamp, Xenopus laevis oocytes; assay type: cell-based, C. elegans; settings: glutamate
T3 sequence (Q17328 23-434 T290A): T1 sequence (Q17328 23-434 A294S) with T268A, S272A

[11] = biological target: GluClα receptor (Caenorhabditis elegans, UniProt G5EBR3); settings: in the absence of ivermectin, Xenopus laevis oocytes; cited from earlier work
Sequence of GluClα receptor (G5EBR3 21-461): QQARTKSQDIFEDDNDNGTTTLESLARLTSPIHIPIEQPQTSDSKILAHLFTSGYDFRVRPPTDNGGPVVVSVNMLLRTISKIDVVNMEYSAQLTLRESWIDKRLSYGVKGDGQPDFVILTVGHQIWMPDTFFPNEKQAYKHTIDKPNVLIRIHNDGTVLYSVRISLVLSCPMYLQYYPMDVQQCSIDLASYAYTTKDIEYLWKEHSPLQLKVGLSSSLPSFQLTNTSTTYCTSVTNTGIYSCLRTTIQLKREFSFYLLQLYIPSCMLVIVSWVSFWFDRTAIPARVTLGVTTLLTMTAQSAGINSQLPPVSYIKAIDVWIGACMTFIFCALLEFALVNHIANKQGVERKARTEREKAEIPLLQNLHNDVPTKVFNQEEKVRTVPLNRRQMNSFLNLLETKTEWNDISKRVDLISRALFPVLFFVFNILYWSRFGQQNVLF

[12] = biological target: GluClβ T6′S, Y156F (Caenorhabditis elegans, UniProt Q17328, T283S/Y182F); assay: two-electrode voltage clamp, Xenopus laevis oocytes; assay type: cell-based, C. elegans; settings: glutamate
Sequence of GluClβ T6′S, Y156F (Q17328 23-434 Y182F/T283S): as the sequence (Q17328 23-434 A297S) above, with Y160F, T261S, S275A counted along it

Sequence of GluClβ A17′G (Q17328 23-434 A294G): as the sequence (Q17328 23-434 A297S) above, with A272G, S275A counted along it

Which results are given for `N[C@@H](CCC(=O)O)C(=O)O` [glutamate]?
EC50 [1]: > 5000 µM; EC50 [2]: 14000 ± 1000 µM; Hill [2]: 2.0 ± 0.1; Imax [2]: 0.1–5 μA; EC50 [3]: no response; EC50 [4]: 980 ± 30 µM; Hill [4]: 2.5 ± 0.1; Imax [4]: 0.08–6 μA; EC50 [5]: 230 ± 10 µM; Hill [5]: 2.5 ± 0.1; Imax [5]: 0.6–12 μA; Hill [6]: 2.4 ± 0.3; EC50 [7]: 4700 ± 100 µM; Hill [7]: 2.5 ± 0.1; EC50 [8]: 640 ± 10 µM; Hill [8]: 2.8 ± 0.1; Imax [8]: 0.04–0.34 μA; EC50 [9]: 160 ± 10 µM; Hill [9]: 3.0 ± 0.2; Imax [9]: 0.07–0.30 μA; EC50 [10]: 38 ± 1 µM; Hill [10]: 2.8 ± 0.1; Imax [10]: 0.1–6 μA; activation by glutamate [11]: not activated; EC50 [12]: 6400 ± 400 µM; Hill [12]: 1.6 ± 0.1
